The test system of series [1] is Klebsiella pneumoniae. In words: Potentiation of colistin-induced antimicrobial activity against colistin-resistant Klebsiella pneumoniae B9 assessed as fold reduction in colistin MIC at 60 uM after 18 hrs by broth microdilution assay. Format: functional. In short, it runs like this: (§1)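 Checkerboard-style resensitization following adapted CLSI broth microdilution. Bacteria were grown 4–6 h in CAMHB and subcultured to 5×10^5 CFU/mL. Adjuvant was added from DMSO stock and held constant while colistin was serially diluted in the dosed subculture. Plates were incubated stationary at 37°C for 18 h, then MICs were read. Fold reduction was taken relative to the colistin MIC without adjuvant.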
A general note: Broth dilution looks for growth in wells or tubes with falling amounts of substance.

Series [2] deals with Escherichia coli. In words: Potentiation of colistin-induced antimicrobial activity against colistin-resistant Escherichia coli ATCC 25922 expressing mcr1 gene assessed as fold reduction in colistin MIC at 60 uM after 18 hrs by broth microdilution assay. It is filed as functional. In short, it runs like this:
as §1

The test system of series [3] is Acinetobacter baumannii. The series can be described thus: Toxicity in Acinetobacter baumannii 4106 after 18 hrs by broth microdilution assay. The settings on record: in vitro. Format: organism-based. In short, it runs like this: (§2)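 Single-agent MIC per CLSI broth microdilution. Cells from a 4–6 h culture in cation-adjusted Mueller-Hinton broth adjusted to 5 ×10^5 CFU/mL. Compound (DMSO stock) added to 200 μM top concentration and twofold serially diluted six times, with an untreated control row. Plates sealed and incubated stationary at 37°C for 18 h before MIC read.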

The subject of series [4] is Klebsiella pneumoniae. In words: Toxicity in Klebsiella pneumoniae B9 after 18 hrs by broth microdilution assay. Format: organism-based. Summed up:
as §2

The subject of series [5] is Acinetobacter baumannii. In words: Toxicity in Acinetobacter baumannii ATCC 17978 expressing mcr1 gene after 18 hrs by broth microdilution assay. It is filed as organism-based. Summed up: as §2
Series [6] relates to Acinetobacter baumannii. The series can be described thus: Potentiation of colistin-induced antimicrobial activity against colistin-resistant Acinetobacter baumannii isolate 4112 assessed as fold reduction in colistin MIC at 60 uM after 18 hrs by broth microdilution assay. It is filed as functional. Summed up: as §1
Series [7] has as its system Klebsiella pneumoniae. In words: Potentiation of colistin-induced antimicrobial activity against colistin-resistant Klebsiella pneumoniae isolate A5 assessed as fold reduction in colistin MIC at 60 uM after 18 hrs by broth microdilution assay. Format: functional. Summed up:
as §1

Series [8] has as its system Klebsiella pneumoniae. The series can be described thus: Potentiation of colistin-induced antimicrobial activity against colistin-resistant Klebsiella pneumoniae isolate C3 assessed as fold reduction in colistin MIC at 60 uM after 18 hrs by broth microdilution assay. It is filed as functional. Summed up:
as §1

Series [9] relates to Escherichia coli. In words: Potentiation of colistin-induced antimicrobial activity against Escherichia coli ATCC 25922 assessed as fold reduction in colistin MIC at 60 uM after 18 hrs by broth microdilution assay. It is filed as functional. Summed up: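 Bacteria grown 4–6 h in cation-adjusted Mueller-Hinton broth and diluted to 5 ×10^5 CFU/mL. Adjuvant from DMSO stock held at fixed 60 μM while colistin is twofold serially diluted in the same adjuvant-dosed broth. Plates sealed and kept stationary at 37°C for 18 h. Colistin MIC read and fold reduction taken relative to colistin alone.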

Series [10] deals with Acinetobacter baumannii. The series can be described thus: Potentiation of colistin-induced antimicrobial activity against colistin-resistant Acinetobacter baumannii isolate 3942 assessed as fold reduction in colistin MIC at 50 uM after 18 hrs by broth microdilution assay. Format: functional. Summed up: (§3)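 CLSI-adapted broth microdilution. Bacteria were grown 4–6 h in cation-adjusted Mueller-Hinton broth and subcultured to 5 ×10^5 CFU/mL. The subculture was dosed with adjuvant from DMSO stock at a constant final concentration, then colistin was added and serially diluted across wells. Plates were incubated stationary at 37°C for 18 h and the MIC recorded. Fold reduction is relative to the colistin MIC without adjuvant.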

Series [11] relates to Acinetobacter baumannii. In words: Potentiation of colistin-induced antimicrobial activity against colistin-resistant Acinetobacter baumannii isolate 3942 assessed as fold reduction in colistin MIC at 30 uM after 18 hrs by broth microdilution assay. Format: functional. Summed up:
as §3

Series [12] relates to Acinetobacter baumannii. In words: Potentiation of colistin-induced antimicrobial activity against colistin-resistant Acinetobacter baumannii isolate 3942 assessed as fold reduction in colistin MIC at 15 uM after 18 hrs by broth microdilution assay. Format: functional. In short, it runs like this:
as §3

In series [13] the test system is Acinetobacter baumannii. The series can be described thus: Potentiation of colistin-induced antimicrobial activity against colistin-resistant Acinetobacter baumannii isolate 3942 assessed as fold reduction in colistin MIC at 10 uM after 18 hrs by broth microdilution assay. It is filed as functional. In short, it runs like this:
as §3

The test system of series [14] is Klebsiella pneumoniae. In words: Potentiation of colistin-induced antimicrobial activity against colistin-resistant Klebsiella pneumoniae isolate C3 assessed as fold reduction in colistin MIC at 40 uM after 18 hrs by broth microdilution assay. Format: functional. Summed up:
as §3

Series [15] has as its system Klebsiella pneumoniae. In words: Potentiation of colistin-induced antimicrobial activity against colistin-resistant Klebsiella pneumoniae isolate C3 assessed as fold reduction in colistin MIC at 30 uM after 18 hrs by broth microdilution assay. Format: functional. In short, it runs like this: as §3
For series [16], the system named is Klebsiella pneumoniae. In words: Potentiation of colistin-induced antimicrobial activity against colistin-resistant Klebsiella pneumoniae isolate C3 assessed as fold reduction in colistin MIC at 20 uM after 18 hrs by broth microdilution assay. Format: functional. In short, it runs like this:
as §3

Series [17] concerns Klebsiella pneumoniae. The series can be described thus: Potentiation of colistin-induced antimicrobial activity against colistin-resistant Klebsiella pneumoniae isolate C3 assessed as fold reduction in colistin MIC at 10 uM after 18 hrs by broth microdilution assay. It is filed as functional. Summed up:
as §3

In series [18] the test system is Klebsiella pneumoniae. The series can be described thus: Potentiation of colistin-induced antimicrobial activity against colistin-resistant Klebsiella pneumoniae isolate C3 after 18 hrs by broth microdilution assay. Format: functional, organism-based. Summed up: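 Colistin MIC was determined by adapted CLSI broth microdilution in CAMHB (5×10^5 CFU/mL inoculum), with adjuvant held at fixed levels of 5, 10, 15, 20, 30, 40, 50 or 60 μM. Adjuvant was dosed from DMSO stock while colistin was serially diluted. Plates were incubated stationary at 37°C for 18 h. Fold reduction was taken versus colistin alone.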

In series [19] the test system is Acinetobacter baumannii. The series can be described thus: Potentiation of colistin-induced antimicrobial activity against colistin-resistant Acinetobacter baumannii isolate 3942 assessed as fold reduction in colistin MIC at 60 uM incubated for 2 to 24 hrs under shaking condition in presence of 0.001% triton X-100 by broth microdilution assay. It is filed as functional.

Series [20] deals with Acinetobacter baumannii. In words: Potentiation of colistin-induced antimicrobial activity against colistin-resistant Acinetobacter baumannii isolate 3942 assessed as fold reduction in colistin MIC at 30 uM incubated for 2 to 24 hrs under shaking condition in presence of 0.001% triton X-100 by broth microdilution assay. Format: functional.
The test system of series [21] is Klebsiella pneumoniae. The series can be described thus: Potentiation of colistin-induced antimicrobial activity against colistin-resistant Klebsiella pneumoniae isolate C3 assessed as fold reduction in colistin MIC at 30 uM incubated for 2 to 24 hrs under shaking condition in presence of 0.001% triton X-100 by broth microdilution assay. It is filed as functional.

Series [22] concerns Acinetobacter baumannii. In words: Toxicity in colistin-resistant Acinetobacter baumannii isolate 3942 at 60 uM after 18 hrs by broth microdilution assay. It is filed as organism-based.
Series [23] deals with Acinetobacter baumannii. In words: Induction of membrane permeabilization in colistin-resistant Acinetobacter baumannii isolate 3942 at 60 uM measured after 1 hr by SYTO-9/propidium iodide staining based fluorescence assay relative to control. It is filed as functional. Summed up: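 Cells were grown overnight in CAMHB at 37°C, diluted 1:10 and grown 4 h more to an OD600 of ~0.3. They were pelleted, washed with sterile water and resuspended at 1/10 volume in water containing compound. After 1 h at 37°C with shaking, cells were washed and stained with SYTO-9/propidium iodide (1:1, 3 μL/mL) for 15 min at RT. Emission was read at 530 and 645 nm (excitation 485 nm), and the green/red ratio was expressed as % of the untreated control.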

Series [24] is described as follows: Hemolytic activity in sheep erythrocytes assessed as hemolysis at 100 uM incubated for 1 hr under shaking condition by UV-spectrophotometry. Format: ADME, cell-based, Ovis aries, Erythrocyte. The settings on record: read-out: Activity. In short, it runs like this:
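Washed sheep erythrocytes (defibrinated blood spun, resuspended in PBS three times) diluted 10-fold in PBS containing compound from DMSO stock. DMSO negative control (0% lysis), 1% Triton X100 positive control (100% lysis). 1 h at 37°C with shaking, then spun 10 min at 10,000 rpm and supernatant diluted 1:40 in distilled water.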

For `O=C(NCc1c[nH]c2ccccc12)c1cc(Br)c(Br)[nH]1`, the “fold change (FC)” value is on record as 2048 in series [1]; 16 in [2]; 2048 in series [6]; 512 in series [7]; 2048 in [8]; 4 in series [9]. Further, the “fold change (FC)” value came out at 512 in [10]; 128 in series [11]; 8 in series [12]; 2 in series [13]; 256 in series [14]; 128 in series [15]. The “fold change (FC)” value in series [16] was 128; in series [17] it was 32; in series [19] it was 1024; in series [20] it was 128; in [21] it was 512; in series [23], 1.9. Besides, the MIC in series [3], in series [4] and in series [5] was over 200 µM throughout. Moreover, the Activity result in series [18] was “Dose-dependent effect”; in [22], “Non-Toxic”. The hemolysis at 1 h, 100 µM in series [24] was under 1%.

These data come from ChEMBL document CHEMBL4392827, “Tryptamine derivatives disarm colistin resistance in polymyxin-resistant gram-negative bacteria” (Bioorg Med Chem, 2019).
